According to ChEMBL document CHEMBL1140053, “Discovery of antimycobacterial spiro-piperidin-4-ones: an atom economic, stereoselective synthesis, and biological intervention” (J Med Chem, 2008):
In brackets after ≈: the same amount, converted by molar mass.

System: Mycobacterium tuberculosis
Test: Antimycobacterial activity against multidrug-resistant Mycobacterium tuberculosis by agar dilution method
Assay type: functional
Outline: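 Clinical MDR isolate resistant to isoniazid, rifampicin, ethambutol and ofloxacin. Agar dilution in Middlebrook 7H11 agar with OADC, pH 7.40, NCCLS-like method, run in duplicate. MIC is the lowest concentration giving complete inhibition of growth.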

Row | Compound | MIC [µg/mL]
1 | CN1C/C(=C\c2ccc(F)cc2)C(=O)[C@]2(C1)[C@@H](c1ccc(F)cc1)[C@H](c1ccccc1)N[C@@]21C(=O)Nc2ccccc21 (racemic) | 0.16 (≈ 0.285 µM)
2 | CN1C/C(=C\c2ccco2)C(=O)[C@]2(C1)[C@@H](c1ccco1)CN(C)[C@@]21C(=O)Nc2ccccc21 (racemic) | 3.52 (≈ 7.94 µM)
3 | CN1C/C(=C\c2cccc(F)c2)C(=O)[C@]2(C1)[C@@H](c1cccc(F)c1)CN(C)[C@@]21C(=O)Nc2ccccc21 (racemic) | 1.56 (≈ 3.12 µM)
4 | Cc1ccccc1/C=C1\CN(C)C[C@@]2(C1=O)[C@@H](c1ccccc1C)[C@H](c1ccccc1)N[C@@]21C(=O)Nc2ccccc21 (racemic) | 2.82 (≈ 5.09 µM)
5 | COc1ccc(/C=C2\CN(C)C[C@@]3(C2=O)[C@@H](c2ccc(OC)cc2)CN(C)[C@@]32C(=O)Nc3ccccc32)cc1 (racemic) | 0.36 (≈ 0.688 µM)
6 | CN1C/C(=C\c2ccc(Cl)cc2Cl)C(=O)[C@]2(C1)[C@@H](c1ccc(Cl)cc1Cl)[C@H](c1ccccc1)N[C@@]21C(=O)Nc2ccccc21 (racemic) | 2.35 (≈ 3.54 µM)
7 | Cc1ccccc1/C=C1\CN(C)C[C@@]2(C1=O)[C@@H](c1ccccc1C)CN(C)[C@@]21C(=O)Nc2ccccc21 (racemic) | 0.39 (≈ 0.793 µM)
8 | COc1ccc(/C=C2\CN(C)C[C@@]3(C2=O)[C@@H](c2ccc(OC)cc2)[C@H](c2ccccc2)N[C@@]32C(=O)Nc3ccccc32)cc1 (racemic) | 0.67 (≈ 1.14 µM)
9 | CN1C/C(=C\c2cccs2)C(=O)[C@]2(C1)[C@@H](c1cccs1)[C@@H]1CCCN1[C@@]21C(=O)Nc2ccccc21 (racemic) | 0.38 (≈ 0.757 µM)
10 | COc1ccccc1/C=C1\CN(C)C[C@@]2(C1=O)[C@@H](c1ccccc1OC)[C@H](c1ccccc1)N[C@@]21C(=O)Nc2ccccc21 (racemic) | 2.67 (≈ 4.56 µM)
11 | COc1ccccc1/C=C1\CN(C)C[C@@]2(C1=O)[C@@H](c1ccccc1OC)[C@@H]1CCCN1[C@@]21C(=O)Nc2ccccc21 (racemic) | 0.71 (≈ 1.29 µM)
12 | COc1ccccc1/C=C1\CN(C)C[C@@]2(C1=O)[C@@H](c1ccccc1OC)CN(C)[C@@]21C(=O)Nc2ccccc21 (racemic) | 1.49 (≈ 2.85 µM)
13 | CN1C/C(=C\c2ccccc2Cl)C(=O)[C@]2(C1)[C@@H](c1ccccc1Cl)[C@H](c1ccccc1)N[C@@]21C(=O)Nc2ccccc21 (racemic) | 5.27 (≈ 8.86 µM)
14 | CN1C/C(=C\c2cccc3ccccc23)C(=O)[C@]2(C1)[C@@H](c1cccc3ccccc13)[C@@H]1CCCN1[C@@]21C(=O)Nc2ccccc21 (racemic) | 5.31 (≈ 9 µM)
15 | CN1C/C(=C\c2ccc(Cl)cc2Cl)C(=O)[C@]2(C1)[C@@H](c1ccc(Cl)cc1Cl)CN(C)[C@@]21C(=O)Nc2ccccc21 (racemic) | 2.59 (≈ 4.31 µM)
16 | NNC(=O)c1ccncc1 [ISONIAZID] | 45.6 (≈ 332 µM)
17 | CN1C/C(=C\c2ccccc2Cl)C(=O)[C@]2(C1)[C@@H](c1ccccc1Cl)CN(C)[C@@]21C(=O)Nc2ccccc21 (racemic) | 0.08 (≈ 0.15 µM)
18 | CN1C/C(=C\c2ccc(F)cc2)C(=O)[C@]2(C1)[C@@H](c1ccc(F)cc1)[C@@H]1CCCN1[C@@]21C(=O)Nc2ccccc21 (racemic) | 2.97 (≈ 5.65 µM)
19 | CN1C/C(=C\c2ccccc2Cl)C(=O)[C@]2(C1)[C@@H](c1ccccc1Cl)[C@@H]1CCCN1[C@@]21C(=O)Nc2ccccc21 (racemic) | 0.71 (≈ 1.27 µM)
20 | CN1C/C(=C\c2ccccc2)C(=O)[C@]2(C1)[C@@H](c1ccccc1)[C@H](c1ccccc1)N[C@@]21C(=O)Nc2ccccc21 (racemic) | 1.49 (≈ 2.83 µM)
21 | CN1C/C(=C\c2cccs2)C(=O)[C@]2(C1)[C@@H](c1cccs1)CN(C)[C@@]21C(=O)Nc2ccccc21 (racemic) | 3.28 (≈ 6.9 µM)
22 | Cc1ccc(/C=C2\CN(C)C[C@@]3(C2=O)[C@@H](c2ccc(C)cc2)[C@H](c2ccccc2)N[C@@]32C(=O)Nc3ccccc32)cc1 (racemic) | 1.41 (≈ 2.55 µM)
